From PubChem BioAssay
PP1 inh: PP1-alpha (human) inhibition in PP5 counter-screen; P62136; purified PP1alpha, OMFP fluorescence; inhibition, % at 6.7 µM; 320,000 tested, 0.9% active; AID 2235;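 active means inhibition above the mean inhibition of all tested compounds plus 3 SD, computed separately for each screening campaign, cut at about 15% in these data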
T cell modulator: T cell immune modulation candidate. 2C CD8+ T cell-vesicle binding, flow cytometry; active compounds read low. response (vesicle binding), % at 7 µM. 330,000 tested, 0.068% active;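 active means response, share of CD8 T cells binding vesicles, and their 90th percentile fluorescence all below set limits, cut at about 80% in these data, passing the limit was not always enough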;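 further: values below 100% mean blocked vesicle binding to the CD8+ T cells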
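material = purified 2C TCR transgenic mouse naive CD8+ T cells | controls = Unloaded micro-vesicles (low), QL9 vesicles with 0.7% DMSO (high) | detection = cytometric PE anti-B7-1 and Alexa647 anti-CD8 signals after 1% paraformaldehyde fixation | incubation = binding step 1.5 h, 37 °C, antibody labelling 20 min, ice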
GASC-1 inh: inhibitors of human GASC-1 (JMJD2C) demethylase; 330,000 tested, 0.069% active; GST-JMJD2C(1-420) H3K9me3 demethylation, DELFIA europium; inhibition, % at 2.35 µM; Q9H3R0;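 active means more than half of a compound's replicate wells show inhibition beyond 50%, single wells judged on their own value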;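 further: signal counts dimethyl H3K9 product captured on neutravidin plate; 0% = median of DMSO wells and 100% = 0.3 times that DMSO median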
m5-HT2A agonist: mouse HTR2A agonism via beta-arrestin recruitment; 360,000 tested, 0.66% active; P35363; AID 624169; activation, % at 7.6 µM; CHO-K1 mHTR2A beta-arrestin complementation, luminescence; percent of 30 µM serotonin response;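 active means activation above a run cutoff, the mean activation of all tested compounds plus 3 SD, cut at about 14% in these data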;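 further: 0% = plate median of compound wells and 100% = 30 µM serotonin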
Target sequence (P35363 whole entry, looked up): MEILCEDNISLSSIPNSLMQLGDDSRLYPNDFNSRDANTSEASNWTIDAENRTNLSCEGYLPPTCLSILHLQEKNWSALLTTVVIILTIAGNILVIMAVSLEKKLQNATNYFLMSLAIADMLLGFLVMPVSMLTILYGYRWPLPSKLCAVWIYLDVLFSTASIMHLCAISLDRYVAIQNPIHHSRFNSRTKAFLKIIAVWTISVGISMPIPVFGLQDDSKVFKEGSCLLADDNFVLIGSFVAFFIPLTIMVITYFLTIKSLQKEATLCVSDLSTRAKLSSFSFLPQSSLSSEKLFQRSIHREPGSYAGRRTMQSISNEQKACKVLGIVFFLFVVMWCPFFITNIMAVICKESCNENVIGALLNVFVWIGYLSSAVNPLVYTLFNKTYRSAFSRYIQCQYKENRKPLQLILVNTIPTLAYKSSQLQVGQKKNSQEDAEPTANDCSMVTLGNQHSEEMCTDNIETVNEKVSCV
PP5 inh: PP5 (human) phosphatase inhibition. purified PP5c, OMFP substrate fluorescence. inhibition, % at 6.7 µM. 320,000 tested, 0.18% active. AID 1987;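 active means inhibition above the campaign's mean inhibition across all tested compounds plus 3 SD, cut at about 9.5% in these data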;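 further: 0% = DMSO only and 100% = 100 µM cantharidin control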
MOR ag counter: counter-screen for mouse HTR2A agonists: human mu opioid receptor agonists; shares compounds with m5-HT2A agonist; 2,300 tested, 5.3% active; activation, % at 9.3 µM; U2OS OPRM1 beta-arrestin PathHunter, luminescence; DMSO 0%, DAMGO 9.3 µM 100%;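 active means mean activation above the mean of DMSO-only wells plus 3 SD, cut at about 0.5% in these data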
HTR2A ag conf: confirmation of mouse HTR2A serotonin receptor agonists | CHO-K1 PathHunter beta-arrestin recruitment, luminescence; DMSO 0%, 30 µM serotonin 100% | AID 624381 | shares compounds with m5-HT2A agonist | 2,300 tested, 19% active | activation, % at 7.6 µM;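 active means mean activation across triplicates above the hit threshold derived in the original primary screen, cut at about 15% in these data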
An asterisk follows results filed as active; / = no result shown. Shown are actives, neighbours in structure and some others; about 1.7% of the full set was active somewhere.

SMILES	PP1 inh	T cell modulator	GASC-1 inh	m5-HT2A agonist	PP5 inh	MOR ag counter	HTR2A ag conf
Brc1ccc2c(c1)C(OC1CN3CCC1CC3)c1ccccc1CS2 (stereo not given)	7.3	226.0	-2.1	-6.2	-1.7	/	/
CCCN1CC[C@@H]2c3cc(O)ccc3CC[C@@H]21	-6.6	177.1	18.5	16.5*	0.4	-0.4	49.0*
CCN1C(=O)CC(c2cccnc2)=Nc2ccccc21	-4.8	255.0	-6.7	2.6	-0.6	/	/
COc1ccc2c(c1)c(C(=O)CN1CCC3(CC1)OCCO3)c(C)n2Cc1ccccc1	8.1	179.8	-3.7	-3.0	1.7	/	/
CC(=O)C1C(N2CC2)CC2C3CC=C4CC(O)CCC4(C)C3CCC21C (stereo not given)	/	/	/	33.0*	/	-0.6	2.1
NCCc1c[nH]c2ccccc12	-2.8	173.7	/	10.4	-1.2	/	/
CCC(=NCCc1c[nH]c2ccccc12)c1c(O)n(-c2ccc(C)cc2)c(=O)[nH]c1=O	0.7	337.0	3.4	-2.6	-0.6	/	/
O=c1cccc2n1CC1CC2CN(C(c2ccccc2)c2sc3ncnn3c2O)C1 (stereo not given)	-0.8	381.0	71.0	-2.3	2.0	/	/
COc1ccc(-n2nnnc2C(c2ccccc2OC(F)(F)F)N2CCC(n3c(=O)[nH]c4ccccc43)CC2)cc1 (stereo not given)	/	/	/	15.7*	/	/	7.1
O=C(O)C(Cl)(Cl)Cl	-1.5	401.3	17.7	22.9*	-1.4	0.3	4.4
N#CC1c2ccccc2-n2nncc2CN1S(=O)(=O)c1cc(Cl)cc(Cl)c1 (stereo not given)	/	/	/	-0.7	/	/	/
O=C(NCc1cccnc1)C(Cl)(Cl)Cl	0.4	451.1	-5.1	23.8*	1.0	-0.6	-3.8
COc1ccc(CCNCc2ccc(F)cc2)cc1OC	-3.9	186.9	-11.2	-1.1	-0.5	/	/
CC(=O)Nc1ccc(C(c2c(O)c3ccccc3oc2=O)c2c(C)n(C)n(-c3ccccc3)c2=O)cc1 (stereo not given)	-2.0	199.8	13.8	-4.2	-2.4	/	/
COc1ccc(CCNCc2ccsc2)cc1OC	-3.3	197.7	7.1	18.8*	2.5	-0.6	9.9
O=[N+]([O-])c1ccc2nc(N3CCNCC3)ccc2c1	-1.7	302.6	-19.7	/	0.1	/	/
CN1CCN(c2cn[nH]c(=O)c2Cl)CC1	-5.7	344.4	2.8	1.3	-1.0	/	/
CCC(C)C(NC(=O)CCCNC(=O)CCC(=O)OC1O[C@H]2OC3(C)CC[C@H]4[C@H](C)CCC(C1C)C24OO3)C(=O)O (stereo not given in full)	-0.3	219.2	-6.1	20.6*	-1.0	0.6*	-3.9
O=C1CC(N2CC2)C(=O)N1c1ccccc1 (stereo not given)	/	/	/	2.4	/	/	/
CCCN(CCC)C1CCc2cccc(O)c2C1 (stereo not given)	-1.5	366.4	-5.7	52.6*	1.6	-0.8	91.7*
CCCCc1ccc2[nH]cc(CCN)c2c1	0.1	716.7	1.6	25.7*	0.2	-0.5	50.4*
COc1cccc(O)c1CN1CCCC(C(=O)c2ccccc2SC)C1 (stereo not given)	-2.2	290.5	9.6	-5.7	1.5	/	/
Clc1ccc(N2CCNCC2)nn1	-2.6	287.6	-4.1	14.9*	-1.1	-0.6	0.4
O=C(NCNC(=O)NC1C(=O)NC(=O)N1CO)NC1C(=O)NC(=O)N1CO (stereo not given)	0.3	599.0	/	16.7*	-0.1	-0.2	0.9
CCC(C)NC(=O)CCC(=O)OC1O[C@H]2OC3(C)CC[C@H]4[C@H](C)CCC(C1C)C24OO3 (stereo not given in full)	/	135.5	-0.9	-3.9	/	/	/
SMILES	PP1 inh	T cell modulator	GASC-1 inh	m5-HT2A agonist	PP5 inh	MOR ag counter	HTR2A ag conf
O=C1NC(=O)N(Cc2ccc(F)cc2)C(=O)/C1=C\c1ccc([N+](=O)[O-])s1	3.0	283.0	-33.1	-3.8	3.4	/	/
CC(C)N1CCN(c2ccc(O)cc2)CC1	-0.8	578.1	10.5	-3.1	-0.8	/	/
Cc1cc(O)c2c(C)c(CC(=O)N3C[C@H]4C[C@@H](C3)c3cccc(=O)n3C4)c(=O)oc2c1	-6.6	212.0	9.6	18.7*	1.0	-0.7	-3.2
COc1ccc(C(=O)N/N=C/C23CC[C@@H](O)CC2(O)CC[C@@H]2[C@@H]3CCC3(C)C(C4=CC(=O)OC4)CCC23O)cc1 (stereo not given in full)	0.9	591.5	8.1	-0.8	-0.6	/	/
O=C(/C=C/c1ccccc1)c1c(O)n(CCc2ccccc2)c(=O)[nH]c1=O	4.5	557.3	-5.7	15.5*	-2.8	-0.6	1.3
Clc1ccc2sc(C3CCNCC3)nc2c1	0.8	19.9	-0.9	37.7*	-2.8	-0.6	15.5*
COP(=O)(OC)C1(Nc2ccc(C)cc2)CCCCC1	-0.2	226.4	17.4	15.4*	3.0	-0.6	-3.2
Brc1ccc2[nH]cc(/C=N/N3CCCCC3)c2c1	-0.8	181.5	-6.3	-2.1	3.8	/	/
CCCCCSc1cc(OC)c(CCNC)cc1OC	1.0	231.8	1.1	15.5*	4.0	-0.2	5.9
O=C1c2ccccc2-n2nnc(-c3ccccc3)c2C2c3cc(Br)ccc3CCN12 (stereo not given)	/	/	/	16.3*	/	-0.1	0.4
CC(C)N1CCOC(c2ccc(O)c(O)c2)C1 (stereo not given)	/	/	/	34.7*	/	-0.7	112.9*
COc1cc(C(=O)N/N=C/C23CC[C@@H](O)CC2(O)CC[C@@H]2[C@@H]3CCC3(C)C(C4=CC(=O)OC4)CCC23O)ccc1O (stereo not given in full)	1.1	97.6	10.2	14.8*	3.5	-0.2	-3.1
CCCCCCCSc1cc(OC)c(CCNC)cc1OC	4.2	203.5	-10.8	46.3*	1.9	0.4	16.6*
O=C(/C=C/c1ccc2c(c1)OCO2)c1c(O)n(CCc2ccccc2)c(=O)[nH]c1=O	4.9	867.3	-5.9	5.0	-1.2	/	/
CC1[C@H]2Cc3ccc(O)cc3[C@]1(C)CCN2CCc1ccccc1 (stereo not given in full)	/	219.6	/	-1.3	/	/	/
CCC(=NCCc1c[nH]c2ccccc12)c1c(O)n(C)c(=O)n(C)c1=O	-13.4	407.2	-8.0	27.2*	4.8	-0.4	-1.1
COC(=O)C12OCC34C(CC5C(C)=C(O)C(=O)CC5(C)C3C(O)C1O)OC(=O)C(OC(=O)/C=C(\C)C(C)C)C24 (stereo not given)	/	/	/	2.1	/	/	/
COc1ccc(C(c2nnnn2-c2ccc3c(c2)OCCO3)N2CCC(n3c(=O)[nH]c4ccccc43)CC2)cc1 (stereo not given)	/	/	/	18.5*	/	/	15.1*
CCCN(CCC)C1CCc2ccc(O)cc2C1 (stereo not given)	-4.4	193.5	-11.0	59.9*	-0.5	0.2	179.1*
